This is an account of results in ChEMBL document CHEMBL3272249, “Esters of N-tert-butylarterenol. Long-acting new bronchodilators with reduced cardiac effects” (J Med Chem, 1976).

In data set [1] the test system is Canis familiaris. The experiment in a line: Cardiotoxicity in spontaneously respiring dog assessed as time of increase in heart rate at 4 to 8 mg/kg, iv relative to control. It counts as toxicity, organism-based, Canis lupus familiaris. Further details: dose 4-8 mg/kg, route intravenous. The conditions noted are these: in vivo. The gist of the method:
(§1)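 Anesthetized, spontaneously respiring dogs. Heart rate was taken from a lead II EKG, and blood pressure from the right femoral artery by transducer. The increase in heart rate (beats/min) was scored on a graded scale with more than 4 dogs per dose, and its duration was recorded. Drugs were dissolved fresh in distilled water, diluted in physiological saline and kept on ice.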

Data set [2] concerns Canis familiaris. The data set is described as follows: Cardiotoxicity in spontaneously respiring dog assessed as time of increase in heart rate at 200 to 400 mg/kg, id relative to control. It counts as toxicity, organism-based, Canis lupus familiaris. Further details: dose 200-400 mg/kg, route intraduodenal. Conditions: in vivo, other. In a few lines: as §1
The subject of data set [3] is Canis familiaris. The experiment in a line: Bronchodilator activity in dog assessed as time of inhibition of carbachol or histamine-induced bronchoconstriction at 4 to 8 mg/kg, iv relative to control. The class given is functional, Canis lupus familiaris. Conditions: dose mg/kg 4-8. In a few lines:
(§2)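 Dog airway model: anesthetized, cannulated via a nonbreathing valve, with airway pressure changes recorded after iv carbachol (2–4 μg/kg) or histamine diphosphate (20–50 μg/kg) challenge, each agonist in different animals. Compounds were given iv, intraduodenally or intratracheally from fresh aqueous stocks diluted in saline. Duration (h) of inhibition of induced bronchoconstriction was followed, and the two agonist datasets were pooled.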

In data set [4] the test system is Canis familiaris. The data set is described as follows: Bronchodilator activity in dog assessed as time of inhibition of carbachol or histamine-induced bronchoconstriction at 200 to 400 mg/kg, id relative to control. The class given is functional, Canis lupus familiaris. The conditions noted are these: dose mg/kg 200-400; route intraduodenal. In a few lines:
as §2

Data set [5] deals with Canis familiaris. The data set is described as follows: Bronchodilator activity in dog assessed as time of inhibition of carbachol or histamine-induced bronchoconstriction at 400 to 800 mg/kg, it relative to control. It counts as functional, Canis lupus familiaris. The conditions noted are these: dose mg/kg 400-800; route endotracheal. In a few lines: as §2
Data set [6] concerns Canis familiaris. The data set is described as follows: Cardiotoxicity in spontaneously respiring dog assessed as degree of increase in heart rate at 4 to 8 mg/kg, iv relative to control. The conditions noted are these: in vivo. It counts as toxicity, organism-based, Canis lupus familiaris. Further details: dose 4-8 mg/kg, route intravenous. The gist of the method: as §1
In data set [7] the test system is Canis familiaris. The data set is described as follows: Cardiotoxicity in spontaneously respiring dog assessed as degree of increase in heart rate at 200 to 400 mg/kg, id relative to control. The class given is toxicity, organism-based, Canis lupus familiaris. Further details: dose 200-400 mg/kg, route intraduodenal. The conditions noted are these: in vivo, other. In a few lines: as §1

Data set [8] concerns Canis familiaris. The experiment in a line: Bronchodilator activity in dog assessed as degree of inhibition of carbachol or histamine-induced bronchoconstriction at 4 to 8 mg/kg, iv relative to control. The conditions noted are these: dose mg/kg 4-8. It counts as functional, Canis lupus familiaris. The gist of the method: (§3)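 Anesthetized dogs, trachea cannulated with a nonbreathing valve. Bronchoconstriction induced by iv carbachol (2–4 μg/kg) or histamine diphosphate (20–50 μg/kg) in separate animals, and airway pressure recorded by transducer. Drug stocks were made fresh in distilled water, diluted in saline and kept on ice. Read-out was percent inhibition of control constriction, averaged over at least three dogs per dose at the higher dose. Carbachol and histamine data were combined.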

For data set [9], the system named is Canis familiaris. The experiment in a line: Bronchodilator activity in dog assessed as degree of inhibition of carbachol or histamine-induced bronchoconstriction at 200 to 400 mg/kg, id relative to control. It counts as functional, Canis lupus familiaris. The conditions noted are these: dose mg/kg 200-400; route intraduodenal. The gist of the method:
as §3

Data set [10] relates to Canis familiaris. The data set is described as follows: Bronchodilator activity in dog assessed as degree of inhibition of carbachol or histamine-induced bronchoconstriction at 400 to 800 mg/kg, it relative to control. It counts as functional, Canis lupus familiaris. Conditions: dose mg/kg 400-800; route endotracheal. The gist of the method: as §3
The test system of data set [11] is Canis familiaris. The data set is described as follows: Cardiotoxicity in spontaneously respiring dog assessed as time of increase in heart rate at 20 to 100 mg/kg, iv relative to control. The class given is toxicity, organism-based, Canis lupus familiaris. Further details: dose 20-100 mg/kg, route intravenous. The conditions noted are these: in vivo. The gist of the method: as §1

In data set [12] the test system is Canis familiaris. The data set is described as follows: Bronchodilator activity in dog assessed as time of inhibition of carbachol or histamine-induced bronchoconstriction at 20 to 100 mg/kg, iv relative to control. It counts as functional, Canis lupus familiaris. The conditions noted are these: dose mg/kg 20-100. In a few lines:
as §2

Data set [13] deals with Canis familiaris. The experiment in a line: Bronchodilator activity in dog assessed as time of inhibition of carbachol or histamine-induced bronchoconstriction at 50 to 100 mg/kg, id relative to control. The conditions noted are these: dose mg/kg 50-100; route intraduodenal. It counts as functional, Canis lupus familiaris. In a few lines:
(§4)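 Anesthetized dogs with an airway cannula and a nonbreathing valve. Bronchoconstriction was induced by iv carbachol (2–4 μg/kg) or histamine diphosphate (20–50 μg/kg) and read as change in airway pressure by transducer. Each compound was tested against both agonists in different dogs, and the results were combined and averaged. Effect is % inhibition of control constriction, with at least three dogs per dose. Drugs were dissolved fresh in distilled water, diluted in saline and kept on ice.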

Data set [14] concerns Canis familiaris. The data set is described as follows: Cardiotoxicity in spontaneously respiring dog assessed as degree of increase in heart rate at 20 to 100 mg/kg, iv relative to control. The class given is toxicity, organism-based, Canis lupus familiaris. The conditions noted are these: in vivo. Set-up: dose 20-100 mg/kg, route intravenous. The gist of the method: as §1

The subject of data set [15] is Canis familiaris. The experiment in a line: Bronchodilator activity in dog assessed as degree of inhibition of carbachol or histamine-induced bronchoconstriction at 20 to 100 mg/kg, iv relative to control. It counts as functional, Canis lupus familiaris. The conditions noted are these: dose mg/kg 20-100. The gist of the method:
as §3

Data set [16] deals with Canis familiaris. The experiment in a line: Bronchodilator activity in dog assessed as degree of inhibition of carbachol or histamine-induced bronchoconstriction at 50 to 100 mg/kg, id relative to control. Conditions: dose mg/kg 50-100; route intraduodenal. The class given is functional, Canis lupus familiaris. The gist of the method: as §3
Data set [17] deals with Canis familiaris. The data set is described as follows: Bronchodilator activity in dog assessed as time of inhibition of carbachol or histamine-induced bronchoconstriction at 5 mg/kg, iv relative to control. It counts as functional, Canis lupus familiaris. The gist of the method: as §4
Data set [18] has as its system Canis familiaris. The data set is described as follows: Bronchodilator activity in dog assessed as time of inhibition of carbachol or histamine-induced bronchoconstriction at 50 mg/kg, id relative to control. The class given is functional, Canis lupus familiaris. The conditions noted are these: route intraduodenal. In a few lines:
as §4

Data set [19] deals with Canis familiaris. The data set is described as follows: Bronchodilator activity in dog assessed as degree of inhibition of carbachol or histamine-induced bronchoconstriction at 5 mg/kg, iv relative to control. The class given is functional. Conditions: Canis lupus familiaris. In a few lines: as §3
For data set [20], the system named is Canis familiaris. The experiment in a line: Bronchodilator activity in dog assessed as degree of inhibition of carbachol or histamine-induced bronchoconstriction at 50 mg/kg, id relative to control. The class given is functional. The conditions noted are these: Canis lupus familiaris, route intraduodenal. The gist of the method:
as §3

Where only a bound is given, the exact number is not on record here.

Regarding `CC(C)CC(=O)Oc1ccc([C@@H](O)CNC(C)(C)C)cc1OC(=O)CC(C)C.Cl`, the Time with Canis familiaris [1] is < 1 h; in the data set on Canis familiaris [2], < 3 h; in the data set on Canis familiaris [3], <2 h; with Canis familiaris [4] it was 3 h; in the data set with Canis familiaris [5], <2 h. Also, the figures for the Activity in the data set on Canis familiaris [6] and in the data set on Canis familiaris [7] were 20 beats/min and 40 beats/min, respectively. For the same compound, the “inhibition (INH)” value was >70% in the data set with Canis familiaris [8], 45% in the data set with Canis familiaris [9] and >70% with Canis familiaris [10].

As for `CC(C)(C)NC[C@H](O)c1ccc(OC(=O)C(C)(C)C)c(OC(=O)C(C)(C)C)c1.Cl`, the Time is < 2 h with Canis familiaris [11], <2 h with Canis familiaris [5], 3 h in the data set with Canis familiaris [12] and 3 h in the data set on Canis familiaris [13]. Also, in the data set on Canis familiaris [14], the Activity stood at 20 beats/min. For the same compound, the “inhibition (INH)” value is listed as 45% with Canis familiaris [10], >70% in the data set on Canis familiaris [15] and >70% in the data set on Canis familiaris [16].

One may read the inhibition in vivo as the share of the control response that was lost under treatment. `CC(C)(C)NC[C@H](O)c1ccc(OC(=O)C2(C)CC2)c(OC(=O)C2(C)CC2)c1.Cl`: the Time in the data set with Canis familiaris [17] is <1 h; in the data set on Canis familiaris [18], 2 h. Further, the inhibition in vivo at 5 mg/kg in the data set with Canis familiaris [19] was determined as 45%. Besides, in the data set with Canis familiaris [20], the inhibition in vivo at 50 mg/kg was found to be 45%.
